Measurements taken from ChEMBL document CHEMBL2176883, “Aminopiperidine sulfonamide Cav2.2 channel inhibitors for the treatment of chronic pain” (J Med Chem, 2012).

Legend:
[1] = biological target: T1, Cav1.2 (Homo sapiens, UniProt Q13936); experiment: Inhibition of Cav1.2 assessed as inhibition of calcium flux at 1 uM by cell based FLIPR assay
How it was run: (§1)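 Cav1.2 counterscreen using a related calcium-influx FLIPR assay, run as % inhibition at single concentrations or as a titration.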

[2] = test system: Blood; experiment: Drug metabolism in Sprague-Dawley rat assessed as 3-trifluoromethylbenzenesulfonamide level in blood at 10 mg/kg, po after 8 hrs; format: ADME, organism-based; set-up: dose 10 mg/kg, route oral; conditions: in vivo
How it was run: (§2)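 Male Sprague-Dawley rats were given a 10 mg/kg oral dose. Parent and metabolite concentrations were measured in whole blood and brain over time, including 8 h postdose.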

[3] = Metabolic stability in human liver microsomes assessed as compound remaining at 1 uM after 1 hr; format: ADME, Microsome; conditions: read-out: Stability
How it was run: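 Compound at 1 μM was incubated with human or rat liver microsomes (1 mg/mL) for 1 h, and the percentage of parent remaining was determined.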

[4] = Half life in rat at 3 mg/kg, po and 1 mg/kg, iv; format: ADME, organism-based; conditions: in vivo
How it was run: (§3)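 Rat pharmacokinetics from iv and po arms: 0.6 mg/kg iv with 1.8 mg/kg po, or 1 mg/kg iv with 3 mg/kg po. AUC was normalized to po dose (μM·h·kg/mg). Clearance (mL/min/kg) and half-life come from the iv arm, and F% is oral bioavailability.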

[5] = biological target: hERG (Homo sapiens, UniProt Q12809); experiment: Displacement of [35S]-MK-0499 from human ERG at 1 uM; conditions: probe [35S]-MK-0499
How it was run: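 hERG binding was measured as displacement of 35S-labeled MK-0499 at single test concentrations.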

[6] = test system: Rattus norvegicus; experiment: Antinociceptive activity in rat assessed as reversal of complete Freund's adjuvant-induced pain at 10 mg/kg, po after 3 hrs; format: functional
How it was run: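 Rats had complete Freund's adjuvant-induced inflammatory pain and got oral dosing. Allodynia was read at 1 and 3 h postdose. Percent reversal per rat = (postdose − predose)/(preinjury − predose). Groups had at least six animals, reported as mean + SEM.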

[7] = Fraction unbound in human plasma; format: ADME, cell-free
[8] = Tmax in rat at 3 mg/kg; format: ADME, organism-based; set-up: dose 3 mg/kg; conditions: in vivo
How it was run: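 Rat pharmacokinetics: 3 mg/kg po arm alongside 1 mg/kg iv; tmax from oral arm, half-life from iv dosing.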

[9] = Oral bioavailability in rat at 3 mg/kg; format: ADME, organism-based; conditions: in vivo; how it was run: as §3
[10] = biological target: Voltage-dependent N-type calcium channel subunit alpha-1B (Homo sapiens, UniProt Q00975); experiment: Inhibition of Cav2.2 expressed HEK293 cells assessed as inhibition of calcium flux by FLIPR assay in presence of 30 mM of potassium; format: cell-based
How it was run: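 Calcium influx was read with a calcium-sensitive dye on FLIPR Tetra in CBK cells expressing α1B-1, α2-δ and β3a with Kir2.3. Cells were preincubated with compound in 30 mM K+, then channels were opened by 1:1 addition of 140 mM K+ solution. Compounds were screened at 1 μM, then titrated over 10 points (0.001–30 μM) in quadruplicate, mean ± SD. Values are averages of n ≥ 3.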

[11] = test system: Rattus norvegicus; experiment: Neurotoxicity in rat assessed as motor coordination at 100 mg/kg, po after 3 hrs; format: toxicity, organism-based; set-up: dose 100 mg/kg, route oral; conditions: in vivo
How it was run: (§4)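 Rats were dosed orally at 100 mg/kg, motor coordination was tested on a rota-rod 3 h later, and plasma and brain exposure were then measured.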

[12] = Drug level rat brain at 100 mg/kg, po after 3 hrs; format: ADME, organism-based; set-up: dose 100 mg/kg, route oral; conditions: read-out: Drug uptake; how it was run: as §4
[13] = test system: Rattus norvegicus; experiment: Analgesic activity in rat SNL neuropathic pain model assessed as reversal of mechanical allodynia at 30 mg/kg, po after 1 hr; format: functional
[14] = Plasma concentration in rat SNL neuropathic pain model at 10 mg/kg, po after 3 hrs; format: ADME, organism-based; set-up: dose 10 mg/kg, route oral
How it was run: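 Rats with spinal nerve ligation; separate SNL-treated rats given single oral 10 mg/kg dose; plasma exposure measured 3 h postdose.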

[15] = Plasma concentration rat at 100 mg/kg, po after 3 hrs; format: ADME, organism-based; set-up: dose 100 mg/kg, route oral
How it was run: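 Rat rota-rod motor coordination study; single 100 mg/kg oral dose; plasma and brain exposure determined 3 h postdose.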

[16] = biological target: Cytochrome P450 3A4 (Homo sapiens, UniProt P08684); experiment: Inhibition of CYP3A4; format: ADME
[17] = biological target: T2, Nuclear receptor subfamily 1 group I member 2 (Homo sapiens, UniProt O75469); experiment: Activation of PXR
T2 sequence (O75469 whole entry): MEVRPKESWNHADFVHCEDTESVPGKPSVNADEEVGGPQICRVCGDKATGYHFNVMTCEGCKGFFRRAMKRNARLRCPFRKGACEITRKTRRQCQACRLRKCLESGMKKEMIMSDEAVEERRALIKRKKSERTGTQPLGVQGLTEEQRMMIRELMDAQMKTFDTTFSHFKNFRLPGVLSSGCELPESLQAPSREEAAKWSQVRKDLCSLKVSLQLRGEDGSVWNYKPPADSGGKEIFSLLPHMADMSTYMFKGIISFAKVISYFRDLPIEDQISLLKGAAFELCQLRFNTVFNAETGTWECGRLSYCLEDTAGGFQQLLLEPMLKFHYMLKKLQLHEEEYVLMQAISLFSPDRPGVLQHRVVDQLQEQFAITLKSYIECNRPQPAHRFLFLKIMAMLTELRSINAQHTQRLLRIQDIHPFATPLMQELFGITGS
How it was run: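 PXR activation read as EC50, with maximal activation given as % at 10 μM.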

[18] = test system: Mus musculus; experiment: Antinociceptive activity in Cav2.2 expressing wild type mouse SNL neuropathic pain model assessed as reversal of mechanical allodynia at 30 mg/kg, po after 2 hrs; format: functional
How it was run: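 Cav2.2+/+ and Cav2.2−/− mice underwent spinal nerve ligation, then got a single 30 mg/kg oral dose. Mechanical allodynia was scored 2 h postdose.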

[19] = test system: Rattus norvegicus; experiment: Analgesic activity in rat SNL neuropathic pain model assessed as reversal of mechanical allodynia at 10 mg/kg, po after 1 hr; format: functional
[20] = Fraction unbound in rat plasma; format: ADME, cell-free
[21] = Plasma concentration in vagotomized dog at 10 mg/kg, iv after 90 mins; format: ADME, organism-based, Canis lupus familiaris; set-up: dose 10 mg/kg, route intravenous
How it was run: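 Anesthetized, vagotomized dogs; intravenous infusion in sequential rising doses of 1, 3 and 10 mg/kg (cumulative); plasma exposure sampled at indicated time points, n = 3.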

[22] = test system: Mus musculus; experiment: Antinociceptive activity in Cav2.2 deficient mouse assessed as reversal of complete Freund's adjuvant-induced pain at 30 mg/kg, po after 2 hrs; format: functional
[23] = Drug metabolism in Sprague-Dawley rat assessed as parent compound level in blood at 10 mg/kg, po after 8 hrs; format: ADME, organism-based; set-up: dose 10 mg/kg, route oral; conditions: read-out: Drug metabolism; how it was run: as §2
[24] = Plasma clearance in rat at 3 mg/kg, po and 1 mg/kg, iv; format: ADME, organism-based; how it was run: as §3
[25] = biological target: T1, Cav1.2; experiment: Inhibition of Cav1.2 assessed as inhibition of calcium flux at 3 uM by cell based FLIPR assay; how it was run: as §1
[26] = test system: Rattus norvegicus; experiment: Antinociceptive activity in rat assessed as reversal of complete Freund's adjuvant-induced pain at 30 mg/kg, po after 1 hr; format: functional
How it was run: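 In the rat CFA inflammatory pain model, compound was given orally at 30 mg/kg and allodynia was read at 1 and 3 h postdose. Average % reversal = (postdose − predose)/(preinjury − predose) for each rat, n = 6. Plasma exposure at 3 h was measured in satellite rats (n = 2).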

[27] = test system: Mus musculus; experiment: Antinociceptive activity in Cav2.2 expressing wild type mouse assessed as reversal of complete Freund's adjuvant-induced pain at 30 mg/kg, po after 2 hrs; format: functional

T1 sequence (Q13936 whole entry): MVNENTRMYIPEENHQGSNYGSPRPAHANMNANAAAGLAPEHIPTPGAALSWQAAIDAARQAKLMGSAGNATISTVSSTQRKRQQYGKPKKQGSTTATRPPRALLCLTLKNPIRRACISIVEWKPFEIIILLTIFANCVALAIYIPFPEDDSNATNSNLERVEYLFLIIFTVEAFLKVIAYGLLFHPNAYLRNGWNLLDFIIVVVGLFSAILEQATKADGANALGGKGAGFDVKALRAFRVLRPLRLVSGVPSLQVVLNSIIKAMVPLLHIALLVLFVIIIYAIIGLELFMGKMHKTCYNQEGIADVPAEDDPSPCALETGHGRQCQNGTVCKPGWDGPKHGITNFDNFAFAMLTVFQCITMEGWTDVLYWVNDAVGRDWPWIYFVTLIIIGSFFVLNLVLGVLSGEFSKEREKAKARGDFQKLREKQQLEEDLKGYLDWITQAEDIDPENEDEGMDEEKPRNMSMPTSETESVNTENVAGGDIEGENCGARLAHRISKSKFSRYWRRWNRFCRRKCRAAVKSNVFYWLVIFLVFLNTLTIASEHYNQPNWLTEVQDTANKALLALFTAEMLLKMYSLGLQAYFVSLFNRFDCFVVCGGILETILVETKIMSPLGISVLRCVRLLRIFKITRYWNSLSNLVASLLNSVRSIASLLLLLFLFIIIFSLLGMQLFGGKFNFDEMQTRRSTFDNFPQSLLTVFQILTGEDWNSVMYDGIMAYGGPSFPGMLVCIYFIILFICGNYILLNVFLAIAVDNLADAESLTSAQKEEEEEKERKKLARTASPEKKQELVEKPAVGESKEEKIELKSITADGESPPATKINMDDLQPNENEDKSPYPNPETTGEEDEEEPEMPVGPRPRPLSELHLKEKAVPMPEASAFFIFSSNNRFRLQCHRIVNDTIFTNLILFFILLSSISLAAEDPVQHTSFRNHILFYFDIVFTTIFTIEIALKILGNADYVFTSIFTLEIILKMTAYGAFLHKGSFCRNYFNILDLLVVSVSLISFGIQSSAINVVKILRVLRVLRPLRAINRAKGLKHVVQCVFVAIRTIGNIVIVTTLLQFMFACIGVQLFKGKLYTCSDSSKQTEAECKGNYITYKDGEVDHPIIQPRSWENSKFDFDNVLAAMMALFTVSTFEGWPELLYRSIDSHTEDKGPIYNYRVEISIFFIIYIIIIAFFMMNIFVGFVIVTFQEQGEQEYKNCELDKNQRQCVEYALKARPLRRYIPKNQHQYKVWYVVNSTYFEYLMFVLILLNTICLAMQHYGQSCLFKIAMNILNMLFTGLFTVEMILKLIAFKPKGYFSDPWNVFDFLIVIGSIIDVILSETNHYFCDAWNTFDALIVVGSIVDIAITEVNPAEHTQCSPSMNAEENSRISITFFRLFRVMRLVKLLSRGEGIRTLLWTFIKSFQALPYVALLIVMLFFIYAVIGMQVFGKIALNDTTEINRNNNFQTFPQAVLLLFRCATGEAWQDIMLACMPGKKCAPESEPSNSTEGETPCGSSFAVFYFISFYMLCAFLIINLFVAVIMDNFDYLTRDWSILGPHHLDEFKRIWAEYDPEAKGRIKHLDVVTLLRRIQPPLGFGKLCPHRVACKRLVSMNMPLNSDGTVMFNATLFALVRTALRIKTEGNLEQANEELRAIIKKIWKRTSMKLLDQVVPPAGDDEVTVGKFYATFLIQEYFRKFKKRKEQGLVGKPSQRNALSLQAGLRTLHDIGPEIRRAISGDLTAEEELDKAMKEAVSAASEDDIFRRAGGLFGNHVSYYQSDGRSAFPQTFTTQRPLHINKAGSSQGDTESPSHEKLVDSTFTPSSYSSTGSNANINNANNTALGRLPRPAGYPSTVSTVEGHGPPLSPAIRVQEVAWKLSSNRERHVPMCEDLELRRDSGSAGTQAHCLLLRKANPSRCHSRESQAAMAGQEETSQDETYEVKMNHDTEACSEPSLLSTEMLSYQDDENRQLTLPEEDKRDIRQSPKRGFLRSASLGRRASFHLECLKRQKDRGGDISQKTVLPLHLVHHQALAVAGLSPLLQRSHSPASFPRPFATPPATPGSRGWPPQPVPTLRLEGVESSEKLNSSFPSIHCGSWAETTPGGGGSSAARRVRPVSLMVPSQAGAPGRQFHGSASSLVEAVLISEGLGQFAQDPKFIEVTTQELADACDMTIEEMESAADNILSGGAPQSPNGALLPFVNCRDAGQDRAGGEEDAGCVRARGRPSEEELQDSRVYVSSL
Chain of hERG (Q12809 whole entry): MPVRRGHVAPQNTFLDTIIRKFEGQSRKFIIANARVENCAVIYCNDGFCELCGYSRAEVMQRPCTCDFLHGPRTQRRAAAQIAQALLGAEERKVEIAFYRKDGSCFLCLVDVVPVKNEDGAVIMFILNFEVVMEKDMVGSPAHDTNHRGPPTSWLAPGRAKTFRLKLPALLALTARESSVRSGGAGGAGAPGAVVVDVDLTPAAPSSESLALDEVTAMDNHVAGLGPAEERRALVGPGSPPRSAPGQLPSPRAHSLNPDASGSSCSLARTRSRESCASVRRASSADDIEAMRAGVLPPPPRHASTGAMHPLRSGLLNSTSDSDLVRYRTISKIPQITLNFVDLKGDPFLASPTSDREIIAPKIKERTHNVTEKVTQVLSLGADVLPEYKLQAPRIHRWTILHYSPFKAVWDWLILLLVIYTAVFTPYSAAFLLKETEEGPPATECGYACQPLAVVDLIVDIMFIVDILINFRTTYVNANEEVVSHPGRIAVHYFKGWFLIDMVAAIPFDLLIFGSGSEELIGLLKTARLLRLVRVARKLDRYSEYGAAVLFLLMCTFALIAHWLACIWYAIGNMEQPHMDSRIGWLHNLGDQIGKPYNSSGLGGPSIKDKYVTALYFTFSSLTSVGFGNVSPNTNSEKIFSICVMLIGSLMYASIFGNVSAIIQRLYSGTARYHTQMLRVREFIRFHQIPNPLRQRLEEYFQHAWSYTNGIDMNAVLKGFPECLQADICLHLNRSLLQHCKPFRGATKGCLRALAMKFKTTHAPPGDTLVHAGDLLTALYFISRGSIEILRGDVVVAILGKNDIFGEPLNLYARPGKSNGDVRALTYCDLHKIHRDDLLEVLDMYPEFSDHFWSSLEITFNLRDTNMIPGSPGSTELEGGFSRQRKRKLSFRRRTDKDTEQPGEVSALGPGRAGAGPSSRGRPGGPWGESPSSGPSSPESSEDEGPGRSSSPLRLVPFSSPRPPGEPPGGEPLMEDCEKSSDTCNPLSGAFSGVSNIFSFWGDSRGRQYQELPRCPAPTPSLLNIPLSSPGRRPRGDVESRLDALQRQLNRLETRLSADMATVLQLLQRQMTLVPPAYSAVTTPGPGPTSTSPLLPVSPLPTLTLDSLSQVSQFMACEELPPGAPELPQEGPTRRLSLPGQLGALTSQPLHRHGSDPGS
Chain of Cytochrome P450 3A4 (P08684 whole entry): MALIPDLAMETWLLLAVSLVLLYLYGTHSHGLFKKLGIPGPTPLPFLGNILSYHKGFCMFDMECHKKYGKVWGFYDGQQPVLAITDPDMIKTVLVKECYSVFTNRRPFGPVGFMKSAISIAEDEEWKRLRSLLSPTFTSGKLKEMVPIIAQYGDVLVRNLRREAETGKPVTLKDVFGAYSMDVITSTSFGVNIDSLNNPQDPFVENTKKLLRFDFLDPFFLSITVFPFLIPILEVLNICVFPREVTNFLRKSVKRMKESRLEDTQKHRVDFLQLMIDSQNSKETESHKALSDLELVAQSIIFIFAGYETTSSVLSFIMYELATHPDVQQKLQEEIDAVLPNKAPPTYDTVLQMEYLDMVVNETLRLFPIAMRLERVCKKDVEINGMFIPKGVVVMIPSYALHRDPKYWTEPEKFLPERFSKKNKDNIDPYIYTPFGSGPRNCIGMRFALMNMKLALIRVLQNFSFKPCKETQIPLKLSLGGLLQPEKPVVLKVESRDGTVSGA

CS(=O)(=O)c1ccc(F)cc1C(=O)N1CCC(N(C2CC2)S(=O)(=O)c2cccc(C(F)(F)F)c2)CC1
inhibition at 1 µM [1]: 18% | Drug metabolism [2]: 6.1 µM | remaining at 1 h, 1 µM [3]: 30% | half-life [4]: 1.3 h | inhibition at 1 µM [5]: 1.6% | Activity [6]: 49% | fraction unbound [7]: 0.014 | Tmax [8]: 1.7 h | bioavailability [9]: 99% | IC50 [10]: 560 nM | Activity [11]: Non-toxic | concentration at 3 h [12]: 11.9 µM | Activity [13]: 65% | concentration at 3 h [14]: 1.26 µM | concentration at 3 h [15]: 9.5 µM | IC50 [16]: 5100 nM | EC50 [17]: 430 nM | Activity [18]: 38% | Activity [19]: 45% | fraction unbound [20]: 0.02 | concentration at 1.5 h [21]: 20.4 µM | Activity [22]: 4% | concentration at 8 h [23]: 0.31 µM | clearance [24]: 35 mL/min/kg | inhibition at 3 µM [25]: 34% | Activity [26]: 66% | Activity [27]: 35%
